Measured values published in ChEMBL document CHEMBL3351269, “Phenylimidazoles as potent and selective inhibitors of coagulation factor XIa with in vivo antithrombotic activity” (J Med Chem, 2014).

What was measured:
Coagulation factor XI [1] = molecular target: T1, Coagulation factor XI (Homo sapiens, UniProt P03951); experiment: Inhibition of human coagulation factor 11a using p-nitroaniline as substrate assessed as substrate hydrolysis at 37 degC by spectrophotometrically
In short: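 Purified human FXIa in 50 mM HEPES pH 7.4, 145 mM NaCl, 5 mM KCl, 0.1% PEG 8000, run at 37 °C, 1% DMSO final. Enzyme added last to substrate ± inhibitor, with substrate and inhibitor in excess. pNA release read at 405 nm. IC50 from duplicate 8–11-point series, converted to Ki assuming competitive inhibition, Ki = IC50/(1+[S]/Km).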

Oryctolagus cuniculus = experiment: Clearance in rabbit plasma at 0.5 mg/kg, iv; format: ADME, organism-based; design: dose 0.5 mg/kg, route intravenous; conditions: in vivo
In short: (§1)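 Single iv dose of 0.5 mg/kg in rabbits; concentrations measured in rabbit plasma.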

Coagulation factor X = molecular target: T2, Coagulation factor X (Oryctolagus cuniculus, UniProt O19045); experiment: Inhibition of rabbit coagulation factor 10a using N-benzoyl-Ile-Glu-(OH, OMe)-Gly-Arg-pNA as substrate by spectrophotometric analysis
T2 sequence (O19045 whole entry): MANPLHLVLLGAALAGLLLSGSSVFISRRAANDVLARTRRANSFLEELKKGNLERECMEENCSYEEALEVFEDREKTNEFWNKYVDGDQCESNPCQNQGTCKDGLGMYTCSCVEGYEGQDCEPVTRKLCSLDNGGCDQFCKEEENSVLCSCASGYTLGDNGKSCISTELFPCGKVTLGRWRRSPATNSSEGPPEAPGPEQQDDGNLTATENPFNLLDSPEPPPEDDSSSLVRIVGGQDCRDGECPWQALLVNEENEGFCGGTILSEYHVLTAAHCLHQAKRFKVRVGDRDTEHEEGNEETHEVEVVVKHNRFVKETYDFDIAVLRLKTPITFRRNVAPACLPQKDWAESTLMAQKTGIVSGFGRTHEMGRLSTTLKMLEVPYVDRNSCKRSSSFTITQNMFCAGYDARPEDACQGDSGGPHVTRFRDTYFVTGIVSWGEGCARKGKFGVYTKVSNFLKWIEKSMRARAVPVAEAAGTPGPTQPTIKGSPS

[2] = Cmax in rabbit plasma at 0.5 mg/kg, iv; format: ADME, organism-based, Oryctolagus cuniculus; design: dose 0.5 mg/kg, route intravenous; in short: as §1
Coagulation factor VII = molecular target: T3, Coagulation factor VII (Oryctolagus cuniculus, UniProt P98139); experiment: Inhibition of rabbit coagulation factor 7a using H-(D)-Ile-Pro-Arg-pNA as substrate by spectrophotometric analysis
T3 sequence (P98139 whole entry): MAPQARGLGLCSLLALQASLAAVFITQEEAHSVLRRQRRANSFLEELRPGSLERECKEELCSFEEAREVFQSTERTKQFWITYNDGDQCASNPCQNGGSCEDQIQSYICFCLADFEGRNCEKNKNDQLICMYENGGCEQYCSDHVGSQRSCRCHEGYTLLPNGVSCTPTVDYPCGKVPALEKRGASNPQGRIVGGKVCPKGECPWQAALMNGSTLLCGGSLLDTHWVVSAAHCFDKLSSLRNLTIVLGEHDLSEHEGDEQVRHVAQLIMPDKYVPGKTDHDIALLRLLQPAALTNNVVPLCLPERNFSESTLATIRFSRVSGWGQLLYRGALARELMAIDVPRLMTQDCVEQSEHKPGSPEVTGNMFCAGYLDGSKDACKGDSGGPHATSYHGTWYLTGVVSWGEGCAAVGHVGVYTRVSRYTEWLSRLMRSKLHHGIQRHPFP

[3] = Inhibition of rabbit plasma kallikrein using H-D-Pro-Phe-Arg-pNA as substrate; format: cell-free, Oryctolagus cuniculus
Coagulation factor XI [4] = molecular target: T1, Coagulation factor XI; experiment: Inhibition of human coagulation factor 11a using p-nitroaniline as substrate assessed as substrate hydrolysis by spectrophotometrically
In short: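 Purified human enzymes; reaction started by adding enzyme to substrate with or without inhibitor, excess substrate and inhibitor over enzyme, 1% DMSO, room temperature, 10–120 min. pNA read at 405 nm. FXIa, FXIIa and chymotrypsin in HEPES pH 7.4 with NaCl, KCl and PEG; FXa and kallikrein in phosphate pH 7.5; FVIIa in HEPES with CaCl2. IC50 from duplicates over 8–11 concentrations, converted to Ki assuming competitive inhibition.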

[5] = Anticoagulant activity in healthy human plasma assessed as concentration required to 2 fold prolong clotting time by aPTT assay; format: functional
In short: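 Citrated human plasma from healthy volunteers (one-tenth volume 0.11 M buffered citrate; spun 2000g, 10 min, kept on ice). Inhibitor from 10 mM DMSO stock, diluted in plasma, up to seven concentrations. aPTT with Alexin: plasma warmed 1 min at 37 °C, reagent added, CaCl2 2 min later. Duplicates, as ratio to baseline. EC2x by linear interpolation, as total plasma concentration.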

T1 sequence (P03951 19-387 limits assumed): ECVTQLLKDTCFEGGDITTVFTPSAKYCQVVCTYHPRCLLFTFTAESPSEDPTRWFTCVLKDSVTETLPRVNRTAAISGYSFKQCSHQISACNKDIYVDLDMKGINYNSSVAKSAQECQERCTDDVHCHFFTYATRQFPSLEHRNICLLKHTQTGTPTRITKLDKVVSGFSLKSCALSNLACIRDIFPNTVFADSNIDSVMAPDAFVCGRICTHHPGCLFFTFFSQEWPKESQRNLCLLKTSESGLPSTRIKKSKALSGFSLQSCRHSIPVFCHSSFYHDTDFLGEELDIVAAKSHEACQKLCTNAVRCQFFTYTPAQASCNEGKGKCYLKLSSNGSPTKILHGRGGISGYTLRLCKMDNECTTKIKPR
T1 sequence (P03951 388-625 limits assumed): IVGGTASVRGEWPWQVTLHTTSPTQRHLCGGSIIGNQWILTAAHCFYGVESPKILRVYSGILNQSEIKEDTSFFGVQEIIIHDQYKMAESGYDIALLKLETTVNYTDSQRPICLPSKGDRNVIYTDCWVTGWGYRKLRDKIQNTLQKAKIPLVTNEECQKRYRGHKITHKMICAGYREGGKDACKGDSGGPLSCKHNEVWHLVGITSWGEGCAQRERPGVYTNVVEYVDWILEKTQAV

Ki (Coagulation factor XI [1]): 0.8 nM
clearance (Oryctolagus cuniculus): 20 mL/min/kg
Ki (Coagulation factor X): > 10000 nM
Cmax [2]: 2470 nM
Ki (Coagulation factor VII): 10000 nM
Ki [3]: 21 nM
Ki (Coagulation factor XI [4]): 0.3 nM
SMILES: NC[C@H]1CC[C@H](C(=O)N[C@@H](Cc2ccccc2)c2nc(-c3ccc4c(N)n[nH]c4c3)c(Cl)[nH]2)CC1.O=C(O)C(F)(F)F
2aPTT [5]: 1 µM
